An excerpt weighted towards active compounds, which were near 1.8% of everything screened.
Rin1-Abl PPI inh – inhibitors of human Rin1-Abl protein interaction; P00519+Q13671; TR-FRET Rin1/Abl binding, biochemical; inhibition, % at 7.35 µM; 360,000 tested, 0.4% active; in the data active = inhibition above about 5%, passing the limit was not always enough
PG9 binder – binds the HIV-1 gp120 antibody PG9. TR-FRET gp120-PG9 antibody binding. inhibition, % at 6.7 µM. 360,000 tested, 0.43% active. AID 624416; in the data active = inhibition above about 8.5%
Rev-erbA mod – modulates human Rev-erb alpha binding to DNA; AID 1259318; P20393; activity, % at 10 µM; Rev-erbα–FITC-DNA binding, fluorescence polarization, 90 min; 370,000 tested, 0.79% active;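 active = activity above about 14%, limit read from the data; passing the limit was not always enough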;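 note: 0% = DMSO wells with 35 nM protein and 100% = DMSO wells with 750 nM protein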
Target sequence (P20393 whole entry, looked up): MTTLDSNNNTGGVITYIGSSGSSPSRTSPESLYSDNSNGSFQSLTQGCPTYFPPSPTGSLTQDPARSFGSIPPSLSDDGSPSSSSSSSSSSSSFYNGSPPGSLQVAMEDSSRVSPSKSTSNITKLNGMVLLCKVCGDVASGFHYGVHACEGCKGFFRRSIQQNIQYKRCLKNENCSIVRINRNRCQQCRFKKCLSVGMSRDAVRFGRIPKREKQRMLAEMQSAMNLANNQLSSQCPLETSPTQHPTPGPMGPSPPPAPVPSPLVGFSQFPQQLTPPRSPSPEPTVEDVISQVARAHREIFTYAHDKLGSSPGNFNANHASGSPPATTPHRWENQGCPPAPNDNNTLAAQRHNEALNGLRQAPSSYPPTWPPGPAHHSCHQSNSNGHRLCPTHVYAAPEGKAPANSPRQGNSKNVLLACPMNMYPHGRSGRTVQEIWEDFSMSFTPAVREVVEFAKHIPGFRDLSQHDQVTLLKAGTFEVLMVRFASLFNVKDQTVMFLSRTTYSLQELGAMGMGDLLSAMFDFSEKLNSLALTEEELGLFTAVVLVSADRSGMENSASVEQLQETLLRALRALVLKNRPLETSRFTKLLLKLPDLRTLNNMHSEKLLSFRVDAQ
TbMetRS inhib – Trypanosoma brucei MetRS inhibition; inhibition, % at 11.9 µM; 360,000 tested, 0.4% active; purified T. brucei MetRS, ATP depletion, Kinase-Glo luminescence;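 active = inhibition above a per-plate cutoff of the control wells' mean inhibition plus 3 SD, cut at about 5.5% in these data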;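 note: 0% = DMSO wells median and 100% = median of wells with control inhibitor compound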
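Dosing: 11.9 µM single point; system: parasite MetRS enzyme; technique: luminescence of leftover ATP; times: 15 min enzyme-compound preincubation, 2 h reaction, 10 min detection, 25 °C; replicates: each compound tested once; read-out basis: percent inhibition relative to median high and low control wells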
NR1D1 mod conf – Rev-erb alpha (human) modulation, hit confirmation | shares compounds with Rev-erbA mod | Rev-erb alpha FITC-DNA binding, fluorescence polarization, 90 min | activation, % at 25 µM | 3,000 tested, 61% active | AID 1259319;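 active = activation at or above a set limit, or at least 3 SD above the negative control mean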;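 note: 0% = 35 nM protein with DMSO and 100% = 750 nM protein high control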
RORg DNA counter – counter-screen for Rev-erb alpha modulators: RORgamma DNA binding. shares compounds with Rev-erbA mod. purified RORgamma protein-FITC-DNA binding, fluorescence polarization. IC50, µM. 910 tested, 8% active. AID 1259320;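 active = Compounds whose fitted half-maximal concentration for disrupting protein-DNA binding is below 10 micromolar; the record names Rev-erb in its text, so the target is in doubt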
The depositor's hits bear a star; i = inactive; . = not tested or not shown.

SMILES | Rin1-Abl PPI inh | PG9 binder | Rev-erbA mod | TbMetRS inhib | NR1D1 mod conf | others
CC(/C=C1\SC(=S)N(NC(=O)c2cccc(O)c2)C1=O)=C\c1ccccc1 | -1 | 0 | -2 | 1 | .
Cc1cc(C)cc(N2CC(O)=C(c3nc4ccccc4c(=O)[nH]3)C2=N)c1 | -1 | 6 | 21* | 0 | 33* | RORg DNA counter=>40
OC(c1ccc(Cl)c(F)c1)c1ncc(-c2cccc(C(F)(F)F)c2)[nH]1 (configuration not stated) | 1 | -1 | 1 | 0 | .
NC1=NC(=O)/C(=C\c2ccc(O)c([N+](=O)[O-])c2)S1 | -6 | -12 | 6 | -2 | .
Brc1cnc2nc(SC/C=C/c3ccccc3)[nH]c2c1 | 0 | -1 | -2 | -1 | .
Cc1ccc(NC2=NC(c3ccc(O)cc3)n3c(nc(C)cc3=O)N2)cc1 (configuration not stated) | -3 | 1 | -1 | 1 | .
O=S(=O)(Nc1ccc(Cl)cn1)c1cccs1 | 2 | -2 | -2 | 0 | .
COc1ccc(C(c2c(C)[nH][nH]c2=O)c2c(C)[nH][nH]c2=O)cc1Br | 1 | 0 | -4 | 0 | .
N#Cc1ccc(NC(=O)c2sc3cc(C(F)(F)F)cnc3c2-c2cccs2)cc1 | 3 | -13 | 8 | -1 | .
CCSc1nc2ccc(C)cc2cc1C#N | 1 | -1 | 30* | 0 | 12
Cn1c(SCC(=O)Nc2ccc(S(=O)(=O)Nc3nccs3)cc2)nc2sc3c(c2c1=O)CCCC3 | . | . | -12 | . | .
CC1CCCC(NC(=O)NC(=O)COC(=O)c2ccc(O)cc2O)C1C (configuration not stated) | 2 | -1 | 11 | 0 | .
Cc1ccc(Cc2c(-c3ccc(Br)cc3)nc3ccc(Br)cn23)cc1 | -8 | 4 | 24* | -1 | 22*
O=C1CC(c2ccccc2)Cc2nc(N3CCc4ccccc43)ncc21 (configuration not stated) | 0 | -2 | 30* | -1 | 23*
CCCCOCC1CN(CCCC)S(=O)(=O)c2c(cccc2Sc2ccc(SC)cc2)O1 (configuration not stated) | . | -2 | 4 | . | .
c1ccc(OCCSc2nc3ccccc3[nH]2)cc1 | 0 | -1 | 0 | 1 | .
CC(=O)OCC(=O)[C@@]1(O)CCC2C3CCC4=CC(=O)CC[C@]4(C)[C@@]3(F)[C@@H](O)C[C@@]21C (some centres not stated) | . | . | -1 | . | .
Brc1ccc(-c2nn3c(-c4ccccc4)nnc3s2)cc1 | . | . | 34* | . | 71* | RORg DNA counter=2.9*
COc1ccccc1CNc1nc(NCc2ccccc2OC)c2sccc2n1 | -2 | 1 | 7 | 0 | .
CCCCNc1c(-c2ccc(SC3CCCCC3)c(OC)c2)nc2ccc(Cl)cn12 | -3 | -2 | 20* | 0 | 9
COc1ccc(CN(C(=S)Nc2ccccc2)C2CC(=O)N(c3ccc(F)cc3)C2=O)cc1 (configuration not stated) | 1 | -1 | 1 | -1 | .
O=C(Cc1ccc(Cl)cc1)c1c[nH]c(C(=O)NCc2cccnc2)c1 | -1 | 1 | 19* | 1 | 35* | RORg DNA counter=>40
CCN1/C(=C/c2ccc3cc(C)ccc3[n+]2CC)Sc2cc(C)ccc21 | -21 | -6 | 29* | -1 | 51* | RORg DNA counter=>40
CCC(=O)Nc1nnc(SCC(=O)c2ccc3c(c2)Cc2ccccc2-3)s1 | -1 | 7 | 44* | 0 | 17*
C=CCN1[C@H](CO)[C@H](c2ccc(C#CC3(O)CCCC3)cc2)[C@@H]1C#N | . | . | -3 | . | .
SMILES | Rin1-Abl PPI inh | PG9 binder | Rev-erbA mod | TbMetRS inhib | NR1D1 mod conf | others
Cc1ccc(C(=O)n2ccc3ccc(-c4ccc5ccn(Cc6ccccc6)c5c4)cc32)cc1 | . | . | 39* | . | 27*
c1ccc(-n2ncc3c(NCc4ccc5c(c4)OCO5)ncnc32)cc1 | 2 | 2 | 1 | -1 | .
CCOc1ccc2nc(SCC(=O)Nc3ccc(S(=O)(=O)N4CCCC4)cc3)c(C)cc2c1 | 3 | 0 | 25* | 1 | 17
Cc1ccccc1NC(=O)Nc1ccc2c(c1)C(=O)N(C)[C@H]1CC[C@H](CC(=O)NCC3CC3)O[C@@H]1CO2 | . | . | 30* | . | 14*
COC(=O)[C@]12C[C@H](CC(=O)N3CCCCC3)C(=O)N(Cc3ccc(Cl)cc3Cl)C1=C[C@H](C(C)(C)C)O[C@@H]2C | . | . | -4 | . | .
O=C(NCc1cc(C(F)(F)F)ccc1Cl)c1cccc2c1C(=O)c1ccc(Cl)cc1S2(=O)=O | . | -1 | 32* | . | 50* | RORg DNA counter=>40
COc1ccc([C@@H]2[C@@H]3C(=O)N(C(C)(C)C)C(=O)[C@@H]3[C@]3(C)C(=O)N(c4cccc(Cl)c4)C(=O)N23)cc1 | 1 | 0 | -3 | 0 | .
CC(C)c1nc2sc3c(SCC(N)=O)ncnc3c2c2c1CCC2 | -8 | -2 | 869* | 0 | 711* | RORg DNA counter=>40
Cc1cc(NC(=O)c2cccs2)cc(-c2nc3ncccc3o2)c1O | 1 | 1 | 71* | 0 | 67* | RORg DNA counter=>40
C=CCn1c(C)nnc1SCC(=O)Nc1oc(C)c2c(C)n[nH]c(=O)c12 | 2 | 0 | 2 | 0 | .
COc1ccc(-c2c(C)nc(N)nc2-c2ccc(OCc3ccc(C)cc3)cc2O)cc1OC | -2 | -2 | 123* | -1 | 85* | RORg DNA counter=>40
O=C(c1ccccc1)N1N=C(c2ccccc2O)CC1c1ccccc1 (configuration not stated) | 1 | 4 | 57* | 0 | 36* | RORg DNA counter=6.9*
CCOc1ncccc1C(=O)Nc1cc(S(=O)(=O)N2CCOCC2)ccc1OCC(F)(F)F | 0 | 0 | 31* | 0 | 15*
CCN(CC(=O)Nc1c(F)cccc1F)C(=O)c1nn(C)c(=O)c2ccccc12 | 1 | 1 | 8 | 0 | .
C=CCN1C(=O)c2ccc(C(=O)NCCOc3ccccc3F)cc2C1=O | -1 | -1 | 6 | 0 | .
CC(=O)NC(=S)Nc1ccc2oc(-c3cc(F)c(F)cc3Cl)nc2c1 | -1 | 0 | 50* | 0 | 32* | RORg DNA counter=i
CCOC(=O)c1cn(-c2ccccc2)nc1-c1cccnc1 | 2 | 1 | -1 | -1 | .
COc1cccc(C(=O)n2ccc3ccc(-c4ccc5ccn(Cc6ccccc6)c5c4)cc32)c1 | . | . | 24* | . | 52* | RORg DNA counter=6.8*
O=C(Nc1cccc2ccccc12)N1CCN(c2ccc(F)cc2)CC1 | 1 | 3 | 26* | -1 | 3
COc1cc(/C=C/c2noc(-c3ccccc3O)n2)cc(OC)c1OC | -3 | 0 | 51* | -1 | 25*
CC1CC(=O)N(c2ccc(NCCc3ccc(O)cc3)c([N+](=O)[O-])c2)C1=O (configuration not stated) | -16 | 0 | 19* | -1 | 7
C[C@H](O)[C@@H]1C(=O)N2CCc3ccc(N4CCN(C)CC4)cc3[C@@H]2C[C@@H]1N(C)C(=O)NC1CCCCC1 | -2 | 0 | -3 | -1 | .
COc1ccc(-c2nnc3ccc(SCC(=O)Nc4nccs4)nn23)cc1OC | -3 | -1 | 2 | 0 | .
O=C(NCc1ccc(F)cc1)c1c(O)c2cccc3c2n(c1=O)CCC3 | 0 | 1 | 37* | 0 | 11

Screens from PubChem BioAssay.
